Test results as given in article PMC10401071 (Cancer Discovery, 2023).

What was measured:
[1] = Phase Ia dose escalation: dose-limiting toxicities; type: in vivo, human; conditions: for maximum tolerated dose (MTD): based on DLTs during cycle 1 and BLRM
Method in brief: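 Escalating oral doses, day 1 q21d (10–80 mg) or days 1 and 8 q28d (5–60 mg). DLTs were counted over cycle 1 (21 or 28 days). The MTD was the highest dose with <25% risk of true DLT rate ≥33%, estimated by BLRM with overdose control. The RDE came from a supplementary BLRM on haematologic AEs of interest over the whole treatment period.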

[2] = Pharmacokinetic analysis of blood samples after oral brigimadlin; type: in vivo, human; conditions: for AUC(0-inf) / Cmax: oral
Method in brief: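 Oral test compound given to patients with advanced solid tumours, on day 1 of 21-day cycles or days 1 and 8 of 28-day cycles. Cycle 1 blood taken 5 min pre-dose, 1–8 h post-dose on day 1, then once on days 2, 3, 4, 5 and 8. Later cycles: pre-dose and 6 h, day 2, plus days 3 and 8 in cycle 2. Cmax and AUC by noncompartmental analysis.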

[3] = system: growth differentiation factor 15 (GDF-15); type: in vivo, human; conditions: all dose-escalation cohorts, both arms
Method in brief: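 Blood drawn for GDF-15, a circulating downstream p53 marker measured as a target-engagement surrogate. Dosing was oral, day 1 every 21 days or days 1 and 8 every 28 days. Cycle 1 sampling: 5 min pre-dose; 1, 2, 3, 4, 5, 6 and 8 h post-dose on day 1; once on days 2, 3, 4, 5 and 8. All dose-escalation cohorts, both arms.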

[4] = system: advanced or metastatic solid tumors; test: Antitumor activity, investigator-assessed per RECIST v1.1, PFS by Kaplan–Meier; type: in vivo, human; conditions: for duration of stable disease: WDLPS; for duration of response: partial response
SJSA-1 = SJSA-1 proliferation assay, in vitro; cited from earlier work

In the case of Cc1c(C(=O)O)ccc2c3n(nc12)[C@@H]1[C@H](C3)N(CC2CC2)[C@@]2(C(=O)Nc3cc(Cl)ccc32)[C@H]1c1cccc(Cl)c1F [brigimadlin], the “treatment discontinuation due to a DLT in cycle 1” value ([1]; D1D8q4w arm) is reported as “no patient discontinued treatment due to a DLT in cycle 1”, the “patients with DLTs during the MTD evaluation period (cycle 1)” value ([1]; D1D8q4w arm, 5 to 60 mg) is reported as “Three” and the “maximum tolerated dose (MTD)” value ([1]; D1D8q4w) is reported as 45 mg. For the same compound, the “treatment discontinuation due to a DLT in cycle 1” value ([1]; D1q3w arm) was “No patient discontinued treatment due to a DLT in cycle 1”, the “patients with DLTs during the MTD evaluation period (cycle 1)” value ([1]; D1q3w arm, 10 to 80 mg) was “Five” and the “maximum tolerated dose (MTD)” value ([1]; D1q3w) was 60 mg. For the same compound, the “patients with DLTs after the MTD evaluation period” value ([1]; both arms) was “Seven”, the “recommended dose for expansion (RDE) for phase Ib” value ([1]; q3w, supplementary BLRM analysis of AEs of interest over entire treatment period) was 45 mg and the “dose linearity of plasma exposure (Cmax and AUC0-inf)” value ([2]; after the first dose, both arms, dose range 5 to 80 mg) was “no significant deviation from linearity”. For the same compound, the “dose linearity of plasma exposure (Cmax and AUC0-inf)” value ([2]; dose range 10 to 60 mg) was “no significant deviation from linearity”, the AUC(0-inf) ([2]; human, plasma, 60 mg) was 121 µM·h and the Cmax ([2]; human, plasma, 60 mg) was 2.48 µM. For the same compound, the AUC(0-inf) ([2]; human, plasma, 80 mg) was 339 µM·h, the Cmax ([2]; human, plasma, 80 mg) was 4.8 µM and the half-life ([2]; human, plasma, po, half-life, patients, as summarised in Discussion) was 30 to 60 h. The “growth differentiation factor 15 levels (target engagement)” value [3] was “time- and dose-dependent increases”, the disease control rate ([4]; 12 patients with DDLPS) was 75% and the Complete response ([4]; All patients (N = 54)) was 0 n (%). The Confirmed objective response ([4]; All patients (N = 54)) was 6 (11.1) n (%), the Disease control ([4]; All patients (N = 54)) was 40 (74.1) n (%) and the “Not evaluable (best overall response)” value ([4]; All patients (N = 54)) was 3 (5.6) n (%). For the same compound, the Partial response ([4]; All patients (N = 54)) was 6 (11.1) n (%), the Progressive disease ([4]; All patients (N = 54)) was 11 (20.4) n (%) and the Stable disease ([4]; All patients (N = 54)) was 34 (63.0) n (%). The overall response rate ([4]; D1D8q4w) was 8.0%, the Complete response ([4]; D1D8q4w (n = 25)) was 0 n (%) and the Confirmed objective response ([4]; D1D8q4w (n = 25)) was 2 (8.0) n (%). The Disease control ([4]; D1D8q4w (n = 25)) was 18 (72.0) n (%), the “Not evaluable (best overall response)” value ([4]; D1D8q4w (n = 25)) was 2 (8.0) n (%) and the Partial response ([4]; D1D8q4w (n = 25)) was 2 (8.0) n (%). For the same compound, the Progressive disease ([4]; D1D8q4w (n = 25)) was 5 (20.0) n (%), the Stable disease ([4]; D1D8q4w (n = 25)) was 16 (64.0) n (%) and the disease control rate ([4]; D1D8q4w arm) was 72.0%. The “median progression-free survival (PFS)” value ([4]; D1D8q4w arm, 95% CI: 3.7–18.5) was 8.0 months, the overall response rate ([4]; D1q3w) was 13.8% and the Complete response ([4]; D1q3w (n = 29)) was 0 n (%). The Confirmed objective response ([4]; D1q3w (n = 29)) was 4 (13.8) n (%), the Disease control ([4]; D1q3w (n = 29)) was 22 (75.9) n (%) and the “Not evaluable (best overall response)” value ([4]; D1q3w (n = 29)) was 1 (3.4) n (%). For the same compound, the Partial response ([4]; D1q3w (n = 29)) was 4 (13.8) n (%), the Progressive disease ([4]; D1q3w (n = 29)) was 6 (20.7) n (%) and the Stable disease ([4]; D1q3w (n = 29)) was 18 (62.1) n (%). The disease control rate ([4]; D1q3w arm) was 75.9%, the “median progression-free survival (PFS)” value ([4]; D1q3w arm, 95% CI: 3.0–20.7) was 10.6 months and the “duration of stable disease” value ([4]; one patient) was over 14 months. For the same compound, the “duration of stable disease” value ([4]; the other two patients) was about 8 months, the disease control rate ([4]; all 54 patients) was 74.1% and the overall response rate ([4]; all 54 patients, data cutoff October 24, 2022) was 11.1%. The PFS ([4]; all seven patients with WDLPS) was over 7.5 months, the “duration of partial response” value ([4]; four WDLPS patients, ranging up to about 25 months) was at least 12 months and the “patients achieving PFS ≥14 months” value ([4]; of seven patients with WDLPS) was “five”. The “patients achieving a partial response” value ([4]; of seven patients with WDLPS) was “four”, the “patients achieving stable disease” value ([4]; of seven patients with WDLPS) was “three” and the “patients achieving stable disease” value ([4]; of the 12 patients with DDLPS) was “nine”. For the same compound, the duration of response ([4]; one patient with MDM2-amplified intrahepatic cholangiocarcinoma) was about 12 months, the duration of response ([4]; one patient with MDM2-amplified pancreatic cancer) was over 5.5 months and the “median progression-free survival (PFS)” value ([4]; overall, preliminary analysis, 95% CI: 3.8–13.5) was 8.1 months. The disease control rate ([4]; seven patients with WDLPS) was 100%, the “tumor reduction (partial response)” value ([4]; single patient (Fig. 3A), MDM2-amplified WDLPS, 20 mg q3w, starting at cycle 2) was 31% and the tumor reduction ([4]; single patient (Fig. 3A), MDM2-amplified WDLPS, cycle 19, dose reduced to 10 mg) was 47%. The “tumor reduction (partial response)” value ([4]; single patient (Fig. 3B), MDM2-amplified WDLPS, 80 mg D1q3w, cycle 3) was 32%, the best tumor reduction ([4]; single patient (Fig. 3B), MDM2-amplified WDLPS, at data cutoff) was 42% and the time on treatment ([4]; single patient (Fig. 3B), MDM2-amplified WDLPS, ongoing at data cutoff) was “more than 25 months”. For the same compound, the “time on treatment before progressive disease” value ([4]; single patient (Fig. 3D), MDM2-amplified cholangiocarcinoma) was 13.3 months and the IC50 (SJSA-1) was 12 nM.
